Shown are actives, neighbours in structure and some others; about 1.9% of the full set was active somewhere.
RanGTP-Imp inh: disruptors of Ran-importin-beta complex formation – biochemical, FRET, CFP-Ran, YFP-importin-beta, homogeneous, primary screen. cell-free CFP-Ran/YFP-importin-beta FRET ratio. inhibition, % (no concentration beside the values). 300,000 compounds, 1.1% hits. AID 2216;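 active means more than half of the replicate wells show a fall in the fluorescence ratio signal beyond about 16%, limit read from the data, passing the limit was not always enough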;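 further: 0% = DMSO wells and 100% = Ran loaded with GDP instead of GTP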
Hck Nef HTS: blocks Nef-activated human Hck kinase; inhibition, % at 20 µM; Recombinant Hck-YEEI plus Nef, Z-Lyte FRET kinase assay; AID 463187; P08631; 220,000 compounds, 0.68% hits;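 active means Hck-Nef kinase inhibition above about 50%, limit read from the data; inactive means inhibition below that limit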;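 further: 0% = DMSO with Hck plus Nef and 100% = Hck alone without Nef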
Runt-SMMHC FRET: blocks binding of human RUNX1 Runt domain to CBFb-SMMHC; Cerulean-Runt/Venus-CBFb-SMMHC FRET ratio 530/480, 1 h; inhibition, % at 20 µM; Q01196+Q13951; 220,000 compounds, 0.74% hits;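 active means mean inhibition across duplicate retests at 20 µM reaching about 50%, limit read from the data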;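 further: 0% = DMSO wells and 100% = wells with excess untagged CBFb-SMMHC; inhibitors lower the FRET ratio by blocking Runt binding to CBFb-SMMHC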
Target sequence (Q01196 whole entry, looked up, the tested form may be a part): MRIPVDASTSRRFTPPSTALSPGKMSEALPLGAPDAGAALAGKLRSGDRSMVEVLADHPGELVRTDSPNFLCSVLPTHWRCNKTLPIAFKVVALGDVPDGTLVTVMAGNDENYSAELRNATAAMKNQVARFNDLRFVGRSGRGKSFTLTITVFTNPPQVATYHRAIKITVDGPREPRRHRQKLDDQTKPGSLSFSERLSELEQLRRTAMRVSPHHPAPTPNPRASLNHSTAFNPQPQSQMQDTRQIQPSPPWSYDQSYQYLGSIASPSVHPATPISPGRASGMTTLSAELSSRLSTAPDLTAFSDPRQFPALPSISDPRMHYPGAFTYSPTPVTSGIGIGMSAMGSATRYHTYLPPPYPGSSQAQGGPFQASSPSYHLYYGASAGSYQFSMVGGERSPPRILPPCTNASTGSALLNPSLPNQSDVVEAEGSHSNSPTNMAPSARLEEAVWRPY
Target sequence (Q13951 whole entry, looked up, the tested form may be a part): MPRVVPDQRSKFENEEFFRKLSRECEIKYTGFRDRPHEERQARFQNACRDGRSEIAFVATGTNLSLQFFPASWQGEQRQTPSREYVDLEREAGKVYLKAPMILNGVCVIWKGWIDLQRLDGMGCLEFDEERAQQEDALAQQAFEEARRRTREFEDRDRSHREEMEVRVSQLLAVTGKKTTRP
Runt-CBFb FRET: Runt domain-CBFb interaction inhibition | Q01196+Q13951 | 220,000 compounds, 0.46% hits | Cerulean-Runt/Venus-CBFb FRET ratio 530/480, 1 h | inhibition, % at 20 µM;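 active means inhibition over about 50% at 20 µM in the single-dose screen, limit read from the data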;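 further: 0% = DMSO wells and 100% = excess unlabeled CBFb competitor control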
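Schedule: protein complex preformed 1 h, compound exposure 1 h, room temperature, dark; test system: Cerulean-labeled Runt domain protein; amount: 100 nM per protein; buffer or medium: Tris 50 mM pH 7.5, KCl, K2SO4, 0.01% BSA; read-out: loss of energy transfer signal; detection: FRET fluorescence; controls: 5 µM unlabeled CBFb as full-inhibition high control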
Active calls of the source: *.

`Nc1cccc2c1C(=O)N(C(=O)c1ccco1)C2=O` gave RanGTP-Imp inh 26*, Hck Nef HTS -86, Runt-SMMHC FRET 84* and Runt-CBFb FRET -45.
`CCCn1nc(NC(=O)CC)c2cc3cccc(C)c3nc21` gave RanGTP-Imp inh 55*.
For O=C(CCC(=O)N/N=C/c1cc(Cl)cc(Cl)c1O)NCc1ccccc1 the results were RanGTP-Imp inh 43*, Hck Nef HTS 15, Runt-SMMHC FRET 92* and Runt-CBFb FRET 20.
Screening CCOC(=O)/C(C#N)=C1\Nc2ccccc2N=C1N(CC(C)C)CC(C)C returned RanGTP-Imp inh 30*, Hck Nef HTS -1, Runt-SMMHC FRET -19 and Runt-CBFb FRET 28.
`COc1cccc2cc(C(=O)NC3CC4CCC3C4)oc12` (stereo unspecified) gave RanGTP-Imp inh 26*.
Screening N#CC1=C(N)Oc2cc(N)ccc2C1c1ccc(F)cc1F (stereo unspecified) returned RanGTP-Imp inh 125*.
`CC(=O)Nc1ccccc1NC(=O)C/C(C)=N/NC(=O)c1cccnc1` gave RanGTP-Imp inh 3.
`CCc1nc2ccc(C(=O)N3CCN(c4ccccc4)CC3)cc2nc1CC` gave RanGTP-Imp inh 5.
For COc1ccc2c(c1)c(C(=O)CN1CCN(Cc3ccccc3)CC1)c(C)n2C the results were RanGTP-Imp inh -2, Hck Nef HTS 7, Runt-SMMHC FRET -2 and Runt-CBFb FRET 0.
CCS(=O)(=O)N1CCC(C(=O)c2ccc(Cl)cc2)CC1 was read as RanGTP-Imp inh 2, Hck Nef HTS 11, Runt-SMMHC FRET -5 and Runt-CBFb FRET 2.
For O=C(O)C(=O)/C(=C\c1cccc2ccccc12)c1ccc2ccccc2n1 the results were RanGTP-Imp inh 63*, Hck Nef HTS 1, Runt-SMMHC FRET 80* and Runt-CBFb FRET 19.
CCOC(=O)c1c(S(=O)(=O)Nc2ccc(F)cc2Cl)c(C)n(C)c1C was read as RanGTP-Imp inh -2.
CCOc1cc(/C=C(\C#N)C(=O)Nc2cccc(C(=O)O)c2)ccc1OCc1ccccc1Cl was read as RanGTP-Imp inh 78*.
For CCCCn1c(N)c(S(=O)(=O)c2ccc(C)cc2)c2nc3ccccc3nc21 the results were RanGTP-Imp inh 3, Hck Nef HTS 11, Runt-SMMHC FRET 16 and Runt-CBFb FRET 3.
For Nc1cccc2c1C(=O)N(CCOc1ccc(F)cc1)C2=O the results were RanGTP-Imp inh 26*.
Screening CC(=O)Oc1ccc(-c2cc3ccccc3oc2=O)cc1 returned RanGTP-Imp inh 3.
Screening CC(C)(C)Nc1c2ccccc2nc2ccccc12 returned RanGTP-Imp inh 28*.
Screening FC(F)Oc1ccc(NC(=S)N2CCc3ccccc32)cc1 returned RanGTP-Imp inh -4, Hck Nef HTS 26, Runt-SMMHC FRET 4 and Runt-CBFb FRET 8.
Screening c1ccc(CSc2nnc(-c3ccccc3)c(-c3ccccc3)n2)cc1 returned RanGTP-Imp inh -2.
Screening NC1=C(c2ccc([N+](=O)[O-])cc2)C(=O)CO1 returned RanGTP-Imp inh 0, Hck Nef HTS -2, Runt-SMMHC FRET -3 and Runt-CBFb FRET 3.
For Cc1c(O)c(CN(C)C)cc2c1oc(=O)c1ccccc12 the results were RanGTP-Imp inh -4, Hck Nef HTS 5, Runt-SMMHC FRET -19 and Runt-CBFb FRET -11.
Screening CC1Cc2cc(S(=O)(=O)N3CCC(C(=O)N(C)Cc4ccco4)CC3)ccc2N1C(=O)C1CCC1 (stereo unspecified) returned RanGTP-Imp inh 1.
For O=C(Cn1c(O)c(/C=C2\C=Nc3ccccc32)sc1=O)N1CCOCC1 the results were RanGTP-Imp inh 8, Hck Nef HTS 9, Runt-SMMHC FRET 13 and Runt-CBFb FRET 8.
For O=C(O)c1cc(N/N=C/C=C/c2ccccc2)ccc1Cl the results were RanGTP-Imp inh -2, Hck Nef HTS 1, Runt-SMMHC FRET 87* and Runt-CBFb FRET 39.
`COc1ccc2cc(C3CC(c4ccco4)=NN3S(C)(=O)=O)c(Cl)nc2c1` (stereo unspecified) gave RanGTP-Imp inh -5, Hck Nef HTS -176, Runt-SMMHC FRET -4 and Runt-CBFb FRET 30.
Screening O=C(NCC(=O)N1CCC2(CC1)NCCc1[nH]cnc12)c1cccc(Cl)c1 returned RanGTP-Imp inh -5.
Screening Cc1cc2c(cn1)C(CCC#N)(CCC#N)c1ccccc1-2 returned RanGTP-Imp inh -1.
`CCN(c1ccccc1)S(=O)(=O)c1ccc(Cl)c(NC(=O)COC(=O)c2cc(O)c3ccccc3c2O)c1` gave RanGTP-Imp inh 1, Hck Nef HTS 80*, Runt-SMMHC FRET -34 and Runt-CBFb FRET 10.
`O=C(CSC1CS(=O)(=O)c2cc([N+](=O)[O-])ccc21)NNC(=O)c1ccccc1` (stereo unspecified) gave RanGTP-Imp inh 18*, Hck Nef HTS 7, Runt-SMMHC FRET -2 and Runt-CBFb FRET -1.
`CC(=O)OCC(=O)NCc1ccc2c(c1)OCO2` gave RanGTP-Imp inh -6, Hck Nef HTS -1, Runt-SMMHC FRET 68 and Runt-CBFb FRET 87*.
For CCCCCCNC(=O)N[C@H](C(=O)NCCC[C@H]1CN2C(=NC[C@H]2C)N1CCC(c1ccccc1)c1ccccc1)C(C)O (stereo partly specified) the results were Hck Nef HTS -20, Runt-SMMHC FRET 62* and Runt-CBFb FRET 9.
For CC(C)(C)c1cc(/C=N/NC(=O)Cc2nc3ccccc3[nH]2)cc(C(C)(C)C)c1O the results were RanGTP-Imp inh 39*, Hck Nef HTS 10, Runt-SMMHC FRET 30 and Runt-CBFb FRET 13.
`COCCNC(=O)/C(C#N)=C/c1c(N2CCN(c3ccccc3)CC2)nc2c(C)cccn2c1=O` gave RanGTP-Imp inh 29*.
`CCNC(=O)c1ccc(C23CC4CC(CC(C4)C2)C3)o1` gave RanGTP-Imp inh 0, Hck Nef HTS -5, Runt-SMMHC FRET 2 and Runt-CBFb FRET -1.
Screening Cc1ccc(C(=O)OCC(=O)N2CCCC2)cc1 returned RanGTP-Imp inh 0.
Screening O=C(c1cc2c(=O)n3ccccc3nc2s1)N1CCc2ccccc2C1 returned RanGTP-Imp inh -1, Hck Nef HTS 36, Runt-SMMHC FRET 81* and Runt-CBFb FRET 19.
Screening Cc1cc(C)cc(OCC(=O)OC/C(O)=C(\C#N)c2nc3ccccc3[nH]2)c1 returned RanGTP-Imp inh -3, Hck Nef HTS 6, Runt-SMMHC FRET 2 and Runt-CBFb FRET 2.
For COc1ccc(C2=C/C(=C\c3ccccc3OC(C)=O)C(=O)O2)cc1 the results were RanGTP-Imp inh 35*.
`Cc1ccc2nc(-c3ccc(NC(=O)C4CCCO4)cc3)[nH]c2c1` (stereo unspecified) gave RanGTP-Imp inh 1, Hck Nef HTS 11, Runt-SMMHC FRET 4 and Runt-CBFb FRET 0.

Assay outcomes (PubChem)
